# Published values collected from several papers.
# Compare with care: the assays were run in different laboratories.
# Target: Calcium/calmodulin-dependent protein kinase type 1G (CAMK1G, Homo sapiens, UniProt Q96NX5)
Compound,assay,conditions,endpoint,result
CN1CC(Oc2cnc(C#N)cc2-c2ccn3nc(NC(=O)C4CC4)cc3c2)C1,"enzyme activity, inhibitor",1 µM,inhibition,-1%
CO[C@@H](C)c1c(Nc2ccc([C@@H](N(C)C(=O)C3CCS(=O)(=O)CC3)C(F)(F)F)cc2)cnc2cc(Cl)nn12,"cell-free assay, competition with immobilised ligand",1 µM,remaining binding,100%
Cc1sc(C(=O)NC2COC2)cc1-n1cc(NC(=O)Nc2c(F)cccc2Cl)cn1,"enzyme activity, inhibitor",10 µM,remaining activity,93.1%
Nc1ncnc2occ(-c3ccc(NC(=O)Nc4cc(C(F)(F)F)ccc4F)cc3)c12,cell-free assay,20 µM,remaining signal,41%
O=C(NCCCC1CCCCC1)c1ccc(CNC(=O)c2cnn(-c3ccccc3)c2C(F)(F)F)cc1,"cell-free assay, competition with immobilised ligand",0.1 µM,remaining binding,100%
O=C1Nc2ccc(Cl)cc2C1=Cc1cc(Cl)c(O)c(Cl)c1,cell-free assay,0.5 µM,remaining signal,96.6%
O=C1NC(c2ccccn2)Sc2ccccc21 (stereo not drawn),"cell-free assay, competition with immobilised ligand",1 µM,remaining binding,100%
N#CCCc1ccc2c(c1)-c1[nH]c3ccc([N+](=O)[O-])cc3c1CC(=O)N2,cell-free assay,0.5 µM,remaining signal,103%
COc1cc(Cl)c(C(=O)N[C@@H](CN[C@H]2CC[C@@H](N)CC2)Cc2ccc(C#N)cc2)cc1-c1ccc(CN[C@H](C)c2ccc(C)cc2)o1,"enzyme activity, inhibitor",1 µM,remaining activity,99%
Cc1cc(NC(=O)c2cccc3cc(-c4cccc5[nH]nc(N)c45)ccc23)ccc1F,"enzyme activity, inhibitor",0.1 µM,activity vs control,102%
c1ccc(N2CCN(Cc3nc4ccccc4[nH]3)CC2)nc1,"cell-free assay, competition with immobilised ligand",1 µM,remaining binding,100%
COc1cc2c(Nc3ccc(Br)cc3F)ncnc2cc1OCC1CCN(C)CC1,cell-free assay,0.5 µM,remaining signal,101%
Cc1ccc(C(=O)Nc2ccc(CN3CCN(C)CC3)c(C(F)(F)F)c2)cc1C#Cc1cnc2cccnn12,cell-free assay,23.5 nM,remaining signal,95%
O=C(Nc1cnn(-c2csc(C(=O)NC3COC3)c2)c1)Nc1ccccc1Cl,"enzyme activity, inhibitor",5 µM,remaining activity,94.2%
CC(C)(O)[C@H]1CC[C@H](Nc2ccc3ncc(-c4cccc(C(F)(F)F)c4)n3n2)CC1,"enzyme activity, inhibitor",1 µM,remaining activity,81.6%
